# Results taken from ChEMBL document CHEMBL1137710, “Synthesis and in vitro antitumor activity of new quinoxaline derivatives” (2009).
# Assays:
# Type in all cases: functional
# A549 = experiment: Growth inhibition of human A549 cells after 48 hrs by sulforhodamine B assay; conditions: A549, 48 h
# In short: (§1)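 NCI 60-human-tumor-cell-line panel, with compounds tested over a 5-log dose range. Values are taken from dose-response curves as log10 molar concentrations: GI50 is 50% net growth inhibition, TGI is total growth inhibition, and LC50 is 50% net cell death.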
# LOX IMVI = experiment: Growth inhibition of human LOXIMVI cells after 48 hrs by sulforhodamine B assay; in short: as §1
# MDA-MB-435 = experiment: Growth inhibition of human MDA-MB-435 cells after 48 hrs by sulforhodamine B assay; conditions: MDA-MB-435, 48 h; in short: as §1
# DU-145 = experiment: Growth inhibition of human DU145 cells after 48 hrs by sulforhodamine B assay; conditions: DU-145, 48 h; in short: as §1
# COLO 205 = experiment: Growth inhibition of human COLO205 cells after 48 hrs by sulforhodamine B assay; conditions: COLO 205, 48 h; in short: as §1
# PC-3 = experiment: Growth inhibition of human PC3 cells after 48 hrs by sulforhodamine B assay; conditions: PC-3, 48 h; in short: as §1
# 786-0 = experiment: Growth inhibition of human 786-0 cells after 48 hrs by sulforhodamine B assay; conditions: 786-0, 48 h; in short: as §1
# TK-10 = experiment: Growth inhibition of human TK10 cells after 48 hrs by sulforhodamine B assay; conditions: TK-10, 48 h
# In short: (§2)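 Run in the NCI 60-human-tumour-cell-line panel, tested over a 5-log dose range. Dose–response curves gave three values per cell line, each as a log10 molar concentration: GI50 (50% inhibition of net cell growth), TGI (total inhibition of net growth) and LC50 (50% net cell death). The mean graph midpoint is the arithmetic mean over all lines, with insensitive lines entered at the highest concentration tested.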
# U-251 = experiment: Growth inhibition of human U251 cells after 48 hrs by sulforhodamine B assay; conditions: U-251, 48 h; in short: as §2
# NCI-H460 = experiment: Growth inhibition of human NCI-H460 cells after 48 hrs by sulforhodamine B assay; conditions: NCI-H460, 48 h; in short: as §1
# OVCAR-8 = experiment: Growth inhibition of human OVCAR8 cells after 48 hrs by sulforhodamine B assay; conditions: OVCAR-8, 48 h; in short: as §1
# SK-OV-3 = experiment: Growth inhibition of human SKOV3 cells after 48 hrs by sulforhodamine B assay; conditions: SK-OV-3, 48 h; in short: as §1
# SW-620 = experiment: Growth inhibition of human SW620 cells after 48 hrs by sulforhodamine B assay; conditions: SW-620, 48 h; in short: as §2
# HCT-116 = experiment: Growth inhibition of human HCT116 cells after 48 hrs by sulforhodamine B assay; conditions: HCT-116, 48 h; in short: as §1
# MCF7 = experiment: Anticancer activity against human MCF7 cells assessed as cell growth at 100 uM after 48 hrs by sulforhodamine B assay; conditions: MCF7, 48 h, read-out: Activity
# SF-295 = experiment: Growth inhibition of human SF295 cells after 48 hrs by sulforhodamine B assay; conditions: SF-295, 48 h; in short: as §1
# NCI-H23 = experiment: Growth inhibition of human NCI-H23 cells after 48 hrs by sulforhodamine B assay; conditions: NCI-H23, 48 h; in short: as §1
# CAKI-1 = experiment: Growth inhibition of human Caki1 cells after 48 hrs by sulforhodamine B assay; conditions: CAKI-1, 48 h; in short: as §1
# SR = experiment: Growth inhibition of human SR cells after 48 hrs by sulforhodamine B assay; in short: as §2
# OVCAR-5 = experiment: Growth inhibition of human OVCAR5 cells after 48 hrs by sulforhodamine B assay; conditions: OVCAR-5, 48 h; in short: as §1
# [1] = Growth inhibition of human Hs 578T cells after 48 hrs by sulforhodamine B assay; in short: as §1
# NCI/ADR-RES = experiment: Growth inhibition of human NCI/ADR-RES cells after 48 hrs by sulforhodamine B assay; in short: as §1
# KM12 = experiment: Growth inhibition of human KM12 cells after 48 hrs by sulforhodamine B assay; conditions: KM12, 48 h; in short: as §1
# [2] = Growth inhibition of human […] cells after 48 hrs by sulforhodamine B assay; in short: as §1
# MDA-MB-231 = experiment: Growth inhibition of human MDA-MB-231 cells after 48 hrs by sulforhodamine B assay; conditions: MDA-MB-231, 48 h; in short: as §1
# RXF 393 = experiment: Growth inhibition of human RXF393 cells after 48 hrs by sulforhodamine B assay; conditions: RXF 393, 48 h; in short: as §1
# SF-268 = experiment: Anticancer activity against human SF268 cells assessed as cell growth at 100 uM after 48 hrs by sulforhodamine B assay; conditions: SF-268, 48 h, read-out: Activity
# M14 = experiment: Growth inhibition of human M14 cells after 48 hrs by sulforhodamine B assay; conditions: M14, 48 h; in short: as §1
# SNB-19 = experiment: Growth inhibition of human SNB19 cells after 48 hrs by sulforhodamine B assay; conditions: SNB-19, 48 h; in short: as §2
# [3] = read-out: pLC50 (the source's name) (converted)
smiles,measurement,setting,value
COc1ccc(CNc2nc3cc(N)cc(N)c3nc2-c2ccccc2)cc1,GI50,A549,21.4 µM
same,LC50,A549,> 100 µM
same,TGI,A549; read-out: pTGI (converted),60.3 µM
same,GI50,LOX IMVI,13.5 µM
same,LC50,LOX IMVI,55 µM
same,TGI,LOX IMVI; read-out: pTGI (converted),27.5 µM
same,GI50,MDA-MB-435,10 µM
same,CC50,MDA-MB-435; [3],46.8 µM
same,TGI,MDA-MB-435; read-out: pTGI (converted),21.9 µM
same,GI50,DU-145,21.9 µM
same,CC50,DU-145; [3],> 100 µM
same,TGI,DU-145; read-out: pTGI (converted),57.5 µM
same,GI50,COLO 205,15.5 µM
same,LC50 (50% net cell kill),COLO 205,74.1 µM
same,TGI,COLO 205; read-out: pTGI (converted),33.9 µM
same,GI50,PC-3,10.2 µM
same,CC50,PC-3; [3],72.4 µM
same,TGI,PC-3; read-out: pTGI (converted),27.5 µM
same,GI50,786-0,15.1 µM
same,CC50,786-0; [3],> 100 µM
same,TGI,786-0; read-out: pTGI (converted),41.7 µM
same,GI50,TK-10,28.2 µM
same,CC50,TK-10; [3],> 100 µM
same,TGI,TK-10; read-out: pTGI (converted),57.5 µM
same,GI50,U-251,13.5 µM
same,LC50 (50% net cell kill),U-251,51.3 µM
same,TGI,U-251; read-out: pTGI (converted),26.3 µM
same,GI50,NCI-H460,20.4 µM
same,LC50 (50% net cell kill),NCI-H460,> 100 µM
same,TGI,NCI-H460; read-out: pTGI (converted),47.9 µM
same,GI50,OVCAR-8,14.8 µM
same,CC50,OVCAR-8; [3],> 100 µM
same,TGI,OVCAR-8; read-out: pTGI (converted),39.8 µM
same,CC50,SK-OV-3; [3],> 100 µM
same,TGI,SK-OV-3; read-out: pTGI (converted),57.5 µM
same,GI50,SW-620,12.9 µM
same,CC50,SW-620; [3],70.8 µM
same,TGI,SW-620; read-out: pTGI (converted),30.2 µM
same,GI50,HCT-116,14.5 µM
same,LC50 (concentration causing 50% net cell death),HCT-116,52.5 µM
same,TGI,HCT-116; read-out: pTGI (converted),27.5 µM
same,growth at 100 µM,MCF7,0%
same,GI50,SF-295,17.8 µM
same,LC50 (50% net cell kill),SF-295,58.9 µM
same,TGI,SF-295; read-out: pTGI (converted),32.4 µM
same,GI50,NCI-H23,17 µM
same,LC50 (50% net cell kill concentration),NCI-H23,70.8 µM
same,TGI,NCI-H23; read-out: pTGI (converted),34.7 µM
same,GI50,CAKI-1,16.2 µM
same,CC50,CAKI-1; [3],79.4 µM
same,TGI,CAKI-1; read-out: pTGI (converted),36.3 µM
same,GI50,SR,4.07 µM
same,LC50 (concentration giving 50% net cell death),SR,> 100 µM
same,TGI,SR; read-out: pTGI (converted),> 100 µM
same,GI50,OVCAR-5,20.9 µM
same,CC50,OVCAR-5; [3],> 100 µM
same,TGI,OVCAR-5; read-out: pTGI (converted),45.7 µM
same,GI50,[1],26.9 µM
same,CC50,[1]; [3],> 100 µM
same,TGI,[1]; read-out: pTGI (converted),> 100 µM
same,GI50,NCI/ADR-RES,22.9 µM
same,CC50,NCI/ADR-RES; [3],> 100 µM
same,TGI,NCI/ADR-RES; read-out: pTGI (converted),83.2 µM
same,GI50,KM12,13.2 µM
same,LC50 (50% net cell kill),KM12,> 100 µM
same,TGI,KM12; read-out: pTGI (converted),26.3 µM
same,GI50,[2],4.17 µM
same,LC50,[2],> 100 µM
same,TGI,[2]; read-out: pTGI (converted),15.8 µM
same,GI50,MDA-MB-231,2.88 µM
same,CC50,MDA-MB-231; [3],64.6 µM
same,TGI,MDA-MB-231; read-out: pTGI (converted),13.8 µM
same,GI50,RXF 393,5.37 µM
same,CC50,RXF 393; [3],44.7 µM
same,TGI,RXF 393; read-out: pTGI (converted),18.2 µM
same,growth at 100 µM,SF-268,0%
same,GI50,M14,18.2 µM
same,CC50,M14; [3],57.5 µM
same,TGI,M14; read-out: pTGI (converted),32.4 µM
same,GI50,SNB-19,41.7 µM
same,LC50,SNB-19,> 100 µM
same,TGI,SNB-19; read-out: pTGI (converted),> 100 µM
